ChEMBL document CHEMBL1250551, “Improvement of water-solubility of biarylcarboxylic acid peroxisome proliferator-activated receptor (PPAR) δ-selective partial agonists by disruption of molecular planarity/symmetry” (Bioorg Med Chem, 2010)
In brackets after ≈: the same amount, converted by molar mass.

What was measured:
[1] = biological target: T1, Peroxisome proliferator-activated receptor alpha (Homo sapiens) (UniProt Q07869); assay: Partial agonist activity at human recombinant PPARalpha LBD expressed in HEK293 cells co-transfected with Gal4 assessed as beta-galactosidase activity by luciferase based transactivation assay relative to fenofibric acid; format: functional, cell-based
T1 sequence (whole entry): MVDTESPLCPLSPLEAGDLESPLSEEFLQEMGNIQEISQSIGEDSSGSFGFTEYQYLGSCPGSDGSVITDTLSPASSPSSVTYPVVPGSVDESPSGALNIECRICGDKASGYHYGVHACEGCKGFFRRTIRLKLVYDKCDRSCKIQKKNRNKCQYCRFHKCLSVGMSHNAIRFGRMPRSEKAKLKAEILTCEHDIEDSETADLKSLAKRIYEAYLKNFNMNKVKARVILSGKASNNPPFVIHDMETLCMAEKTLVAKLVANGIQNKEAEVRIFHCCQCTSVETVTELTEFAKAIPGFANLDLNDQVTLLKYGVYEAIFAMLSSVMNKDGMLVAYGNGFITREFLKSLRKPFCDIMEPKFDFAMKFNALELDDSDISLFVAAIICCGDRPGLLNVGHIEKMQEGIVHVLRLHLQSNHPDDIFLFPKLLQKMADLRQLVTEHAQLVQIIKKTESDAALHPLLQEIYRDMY
In short: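 GAL4-based reporter system analogous to the PPARδ assay, using a GAL4 DNA-binding domain–PPARα LBD chimera, TK-MH100x4-LUC reporter and CMX β-galactosidase for normalization. Positive control and test compounds were added 6 h after the preceding step and incubated overnight. Luciferase luminescence was read after luciferin addition, and β-galactosidase by absorbance at 405 nm. Efficacy was expressed relative to fenofibric acid.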

[2] = Thermodynamic aqueous solubility of the compound in phosphate buffer at pH 7.4; format: physicochemical
In short: (§1)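 Thermodynamic solubility: about 1 mg solid ground in agate mortar, suspended in 1.0 mL of either 1:15 M phosphate buffer pH 7.4 or an equal-volume mix of that buffer with EtOH. Shaken 48 h at 25 °C, filtered (0.22 µm), filtrate diluted in DMF and quantified by reversed-phase HPLC-UV (262–295 nm) against a calibration curve, corrected for dilution.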

[3] = biological target: T2, Peroxisome proliferator-activated receptor gamma (Homo sapiens, UniProt P37231); assay: Partial agonist activity at human recombinant PPARgamma LBD expressed in HEK293 cells co-transfected with Gal4 assessed as beta-galactosidase activity at 1 uM by luciferase based transactivation assay; format: functional, cell-based
T2 sequence (P37231 whole entry): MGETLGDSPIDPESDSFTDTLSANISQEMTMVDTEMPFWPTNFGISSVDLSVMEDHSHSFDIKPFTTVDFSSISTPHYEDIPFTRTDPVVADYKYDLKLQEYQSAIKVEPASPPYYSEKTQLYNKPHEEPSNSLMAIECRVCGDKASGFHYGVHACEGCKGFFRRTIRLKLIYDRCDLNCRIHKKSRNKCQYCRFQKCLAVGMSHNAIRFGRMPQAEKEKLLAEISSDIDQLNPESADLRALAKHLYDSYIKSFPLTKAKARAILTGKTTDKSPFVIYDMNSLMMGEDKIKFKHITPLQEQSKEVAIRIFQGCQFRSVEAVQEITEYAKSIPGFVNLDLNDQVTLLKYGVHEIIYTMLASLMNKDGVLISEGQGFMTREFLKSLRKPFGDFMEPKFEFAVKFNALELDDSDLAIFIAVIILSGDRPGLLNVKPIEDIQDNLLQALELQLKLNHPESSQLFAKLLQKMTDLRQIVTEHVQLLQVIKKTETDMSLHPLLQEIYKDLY

[4] = biological target: T3, Peroxisome proliferator-activated receptor alpha (Homo sapiens, UniProt Q07869); assay: Partial agonist activity at human recombinant PPARalpha LBD expressed in HEK293 cells co-transfected with Gal4 assessed as beta-galactosidase activity by luciferase based transactivation assay; format: functional, cell-based
T3 sequence (Q07869 whole entry): T1 sequence (whole entry)
In short: (§2)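 GAL4-hPPAR LBD fusion transactivation: cells co-transfected with CMX-GAL4N-hPPAR LBD receptor plasmid, TK-MH100x4-LUC reporter and CMX β-galactosidase normalization plasmid. Positive controls (fenofibric acid for PPARα; ciglitazone 100 nM for PPARγ) and test compounds added 6 h later; overnight incubation. Luminescence read after luciferin addition; β-galactosidase absorbance at 405 nm used for normalization.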

[5] = biological target: T4, Peroxisome proliferator-activated receptor delta (Homo sapiens, UniProt Q03181); assay: Partial agonist activity at human recombinant PPARdelta LBD expressed in HEK293 cells co-transfected with Gal4 assessed as beta-galactosidase activity by luciferase based transactivation assay; format: functional, cell-based
T4 sequence (Q03181 whole entry): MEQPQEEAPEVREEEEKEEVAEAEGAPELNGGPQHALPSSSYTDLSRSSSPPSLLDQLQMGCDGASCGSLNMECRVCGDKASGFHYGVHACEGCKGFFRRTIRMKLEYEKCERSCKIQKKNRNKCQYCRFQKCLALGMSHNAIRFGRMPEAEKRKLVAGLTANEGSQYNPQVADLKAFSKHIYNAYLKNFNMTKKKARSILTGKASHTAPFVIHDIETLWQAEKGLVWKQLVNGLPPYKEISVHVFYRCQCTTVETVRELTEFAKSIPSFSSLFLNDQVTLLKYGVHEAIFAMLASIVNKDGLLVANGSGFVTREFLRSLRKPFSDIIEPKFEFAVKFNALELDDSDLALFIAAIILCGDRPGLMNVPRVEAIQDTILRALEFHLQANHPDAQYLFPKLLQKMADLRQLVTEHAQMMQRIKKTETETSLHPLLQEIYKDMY

[6] = Thermodynamic aqueous solubility of the compound in 1:15 M of 50% EtOH and phosphate buffer at pH 7.4; format: physicochemical; settings: for solubility thermodynamic: 50% EtOH and phosphate buffer; for solubility: buffer; in short: as §1
[7] = biological target: T4, Peroxisome proliferator-activated receptor delta; assay: Partial agonist activity at human recombinant PPARdelta LBD expressed in HEK293 cells co-transfected with Gal4 assessed as beta-galactosidase activity at 1 uM by luciferase based transactivation assay; format: functional, cell-based; in short: as §2
[8] = biological target: T3, Peroxisome proliferator-activated receptor alpha; assay: Partial agonist activity at human recombinant PPARalpha LBD expressed in HEK293 cells co-transfected with Gal4 assessed as beta-galactosidase activity at 1 uM by luciferase based transactivation assay; format: functional, cell-based; in short: as §2

Row | solubility thermodynamic [2] [µg/mL] | EC50 [3] | solubility thermodynamic [6] [µg/mL] | EC50 [8] | Structure (SMILES) | also measured
1 | 2700 (≈ 5210 µM) | Not Active | 17700 (≈ 34100 µM) |  | CCCCOc1ccc(-c2c(C)ncc(C(=O)O)c2C)cc1CNC(=O)c1ccc(C(F)(F)F)cc1F | Efficacy [1]: 100%; EC50 [4]: 4200 nM; EC50 [5]: 76 nM
2 |  |  |  |  | O=C(O)c1ccc(-c2ccc(OCCCO)c(CNC(=O)c3ccc(C(F)(F)F)cc3F)c2)cc1 | EC50 [7]: Not Active
3 |  | Not Active |  | Not Active | CCCCOc1ccc(-c2ccc(C(=O)O)cn2)cc1CNC(=O)c1ccc(C(F)(F)F)cc1F | 
4 |  | Not Active |  | Not Active | CCCCOc1ccc(-c2ccc(C(=O)O)o2)cc1CNC(=O)c1ccc(C(F)(F)F)cc1F | 
5 | < 1 | Not Active |  |  | CCCCOc1ccc(-c2cccc(C(=O)O)c2)cc1CNC(=O)c1ccc(C(F)(F)F)cc1F | solubility [6]: 1350 µg/mL (≈ 2760 µM)
6 |  | Not Active |  | Not Active | CCCCOc1ccc(-c2ccc(C(=O)O)nc2)cc1CNC(=O)c1ccc(C(F)(F)F)cc1F | 
7 | 7.62 (≈ 15.5 µM) | Not Active |  |  | CCCCOc1ccc(-c2cncc(C(=O)O)c2)cc1CNC(=O)c1ccc(C(F)(F)F)cc1F | EC50 [4]: 4000 nM; EC50 [5]: 220 nM; solubility [6]: 9030 µg/mL (≈ 18400 µM)
8 | < 1 | Not Active | 375 (≈ 766 µM) |  | CCCCOc1ccc(-c2ccc(C(=O)O)cc2)cc1CNC(=O)c1ccc(C(F)(F)F)cc1F | 
9 |  |  |  |  | CCCC(=O)Oc1ccc(-c2ccc(C(=O)O)cc2)cc1CNC(=O)c1ccc(C(F)(F)F)cc1F | EC50 [7]: Not Active
10 | < 1 |  | 985 (≈ 1960 µM) | Not Active | CCCCOc1ccc(-c2ccc(C(=O)O)cc2C)cc1CNC(=O)c1ccc(C(F)(F)F)cc1F | 
11 | < 1 | Not Active | 3220 (≈ 6350 µM) | Not Active | CCCCOc1ccc(-c2ccc(C(=O)O)cc2F)cc1CNC(=O)c1ccc(C(F)(F)F)cc1F | 
12 | 21.7 (≈ 41.3 µM) | Not Active |  | Not Active | CCCCOc1ccc(-c2c(F)ccc(C(=O)O)c2F)cc1CNC(=O)c1ccc(C(F)(F)F)cc1F | EC50 [5]: 5.7 nM; solubility [6]: 10400 µg/mL (≈ 19800 µM)
13 | < 1 | Not Active | 9950 (≈ 19800 µM) |  | CCCCOc1ccc(-c2cccc(C(=O)O)c2C)cc1CNC(=O)c1ccc(C(F)(F)F)cc1F | 
14 |  |  |  |  | COCCOc1ccc(-c2ccc(C(=O)O)cc2)cc1CNC(=O)c1ccc(C(F)(F)F)cc1F | EC50 [7]: Not Active
